Data published in ChEMBL document CHEMBL1154872, “Design, synthesis, and biological evaluation of novel pyrimidine derivatives as CDK2 inhibitors” (Eur J Med Chem, 2010).

Key:
[1] = target: Epidermal growth factor receptor (Homo sapiens, UniProt P00533); experiment: Inhibition of EGFR
HCT-116 = experiment: Growth inhibition of human HCT116 cells after 2 days by sulforhodamine B assay; format: functional; settings: HCT-116, 48 h
How it was run: (§1)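 Cells kept in RPMI 1640 with 10% FBS at 37 °C, 5% CO2; 1000 cells/well plated, compounds added next day at various concentrations, 2 days exposure. Fixed with 4% formalin 30 min, stained 0.1% SRB 30 min, acetic acid washes, dye eluted in 0.1 M Tris-HCl pH 8.0, A520 read. Triplicate, averaged; time-zero absorbance = 0%, untreated 2-day growth = 100%.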

A-431 = experiment: Growth inhibition of human A431 cells after 2 days by sulforhodamine B assay; format: functional; settings: A-431, 48 h; how it was run: as §1
[2] = target: Cyclin-dependent kinase 2/cyclin A (Homo sapiens, UniProt P24941); experiment: Inhibition of human recombinant CDK2/cyclin A expressed in baculovirus-infected insect Sf21 cells after 10 mins

Chain of Epidermal growth factor receptor (P00533 whole entry): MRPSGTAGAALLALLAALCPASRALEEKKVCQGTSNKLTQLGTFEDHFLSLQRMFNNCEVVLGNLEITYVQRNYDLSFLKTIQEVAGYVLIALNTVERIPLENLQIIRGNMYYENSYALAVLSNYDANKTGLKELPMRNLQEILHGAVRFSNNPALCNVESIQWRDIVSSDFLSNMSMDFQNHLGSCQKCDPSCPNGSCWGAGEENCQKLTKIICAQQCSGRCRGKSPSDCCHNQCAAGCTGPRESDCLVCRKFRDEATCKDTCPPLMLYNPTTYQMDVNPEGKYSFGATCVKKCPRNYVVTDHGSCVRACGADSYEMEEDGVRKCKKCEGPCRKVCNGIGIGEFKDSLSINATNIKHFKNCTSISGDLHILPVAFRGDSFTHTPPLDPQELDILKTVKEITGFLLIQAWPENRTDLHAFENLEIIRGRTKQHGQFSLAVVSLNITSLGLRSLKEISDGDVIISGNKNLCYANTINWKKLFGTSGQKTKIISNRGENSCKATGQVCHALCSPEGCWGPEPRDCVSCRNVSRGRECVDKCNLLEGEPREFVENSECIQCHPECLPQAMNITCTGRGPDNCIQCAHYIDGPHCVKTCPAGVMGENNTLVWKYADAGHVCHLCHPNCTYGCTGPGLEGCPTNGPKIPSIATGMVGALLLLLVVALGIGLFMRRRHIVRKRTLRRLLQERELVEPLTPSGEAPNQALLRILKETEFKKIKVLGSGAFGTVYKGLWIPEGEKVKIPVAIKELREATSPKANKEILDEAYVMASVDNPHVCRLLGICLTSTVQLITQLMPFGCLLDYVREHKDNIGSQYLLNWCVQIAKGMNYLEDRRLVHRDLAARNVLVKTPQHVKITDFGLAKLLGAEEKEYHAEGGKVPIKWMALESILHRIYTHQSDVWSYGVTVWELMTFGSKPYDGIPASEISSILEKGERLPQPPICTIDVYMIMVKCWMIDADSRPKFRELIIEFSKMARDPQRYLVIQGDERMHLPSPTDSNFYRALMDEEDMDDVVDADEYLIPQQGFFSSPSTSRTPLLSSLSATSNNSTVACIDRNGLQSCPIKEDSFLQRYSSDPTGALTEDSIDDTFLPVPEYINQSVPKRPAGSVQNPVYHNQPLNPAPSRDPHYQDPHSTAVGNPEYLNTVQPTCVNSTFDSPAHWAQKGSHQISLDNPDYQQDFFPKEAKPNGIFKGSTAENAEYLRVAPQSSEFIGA

SMILES | IC50 [1] | GI50 (HCT-116) | GI50 (A-431) | IC50 [2]
CC1=C(C(=O)Nc2cccc([N+](=O)[O-])c2)C(c2ccc(O)cc2O)NC(Nc2ccc(S(=O)(=O)Nc3ncccn3)cc2)=N1 (centres undefined) | 88.3 µM | 77.5 µM | 69.2 µM | 57.5 µM
CC1=C(C(=O)Nc2cccc([N+](=O)[O-])c2)C(c2ccc(O)cc2O)NC(Nc2ccc(S(=O)(=O)Nc3nc(C)cc(C)n3)cc2)=N1 (centres undefined) | 79.8 µM | 8.99 µM | 3.94 µM | 11.5 µM
CC1=C(C(=O)Nc2cccc([N+](=O)[O-])c2)C(c2ccc(O)cc2O)NC(Nc2ccc(S(=O)(=O)Nc3cc(C)on3)cc2)=N1 (centres undefined) | > 100 µM | 16.6 µM | 2.94 µM | 0.9 µM
CC1=C(C(=O)Nc2cccc([N+](=O)[O-])c2)C(c2ccc(O)cc2O)NC(NN2C(=O)/C(=C\c3cccs3)SC2=S)=N1 (centres undefined) | 80.6 µM | 4.5 µM | 2.78 µM | 0.3 µM
CC1=C(C(=O)Nc2cccc([N+](=O)[O-])c2)C(c2ccc(O)cc2O)NC(NN2C(=O)/C(=C\c3ccccc3)SC2=S)=N1 (centres undefined) | > 100 µM | 16.6 µM | 24.3 µM | 28.2 µM
CC1=C(C(=O)Nc2cccc([N+](=O)[O-])c2)C(c2ccc(O)cc2O)NC(NN)=N1 (centres undefined) | 47.9 µM | 47.7 µM | 24.3 µM | > 100 µM
CC1=C(C(=O)Nc2cccc([N+](=O)[O-])c2)C(c2ccc(O)cc2O)NC(NN2C(=O)/C(=C\c3ccco3)SC2=S)=N1 (centres undefined) | 99.3 µM | > 100 µM | 28.9 µM | 0.4 µM
CC1=C(C(=O)Nc2cccc([N+](=O)[O-])c2)C(c2ccc(O)cc2O)NC(N/N=C/c2cccs2)=N1 (centres undefined) | > 100 µM | 38.2 µM | 19.1 µM | 22.9 µM
Cc1nc(S(=O)(=O)Cc2ccccc2)nc(-c2ccc(O)cc2O)c1C(=O)Nc1cccc([N+](=O)[O-])c1 | > 100 µM | 10.9 µM | 28.9 µM | 0.9 µM
CC1=C(C(=O)Nc2cccc([N+](=O)[O-])c2)C(c2ccc(O)cc2O)NC(N/N=C/c2ccco2)=N1 (centres undefined) | > 100 µM | 8.89 µM | 2.91 µM | 3.8 µM
CC1=C(C(=O)Nc2ccc(C)cc2)C(c2ccc(O)cc2O)NC(Nc2ccc([N+](=O)[O-])cc2Cl)=N1 (centres undefined) | 60.9 µM | 28.2 µM | 31.9 µM | 44.9 µM
CC1=C(C(=O)Nc2cccc([N+](=O)[O-])c2)C(c2ccc(O)cc2O)NC(NCc2ccccc2)=N1 (centres undefined) | > 100 µM | > 100 µM | 35.6 µM | 46.8 µM
CC1=C(C(=O)Nc2cccc([N+](=O)[O-])c2)C(c2ccc(O)cc2O)NC(Nc2ccc([N+](=O)[O-])cc2Cl)=N1 (centres undefined) | > 100 µM | 10.9 µM | 3.94 µM | 8.1 µM
Cc1ccc(NC(=O)c2c(C)nc(S(=O)(=O)Cc3ccccc3)nc2-c2ccc(O)cc2O)cc1 | > 100 µM | 23.4 µM | 32 µM | 48.3 µM
CC1=C(C(=O)Nc2ccc(C)cc2)C(c2ccc(O)cc2O)NC(SCc2ccccc2)=N1 (centres undefined) | 93.5 µM | 14.5 µM | 20.8 µM | 25.4 µM
CC1=C(C(=O)Nc2cccc([N+](=O)[O-])c2)C(c2ccc(O)cc2O)NC(SCc2ccccc2)=N1 (centres undefined) | 55.6 µM | 29 µM | > 100 µM | 24.6 µM
CC1=NN(C2=NC(C)=C(C(=O)Nc3cccc([N+](=O)[O-])c3)C(c3ccc(O)cc3O)N2)C(=O)/C1=C/c1ccco1 (centres undefined) | > 100 µM | > 100 µM | 15.8 µM | 10.3 µM
CC1=NN(C2=NC(C)=C(C(=O)Nc3cccc([N+](=O)[O-])c3)C(c3ccc(O)cc3O)N2)C(=O)/C1=C/c1cccs1 (centres undefined) | > 100 µM | 26.5 µM | 37.1 µM | 3.1 µM
CC1=C(C(=O)Nc2ccc(C)cc2)C(c2ccc(O)cc2O)NC(NCc2ccccc2)=N1 (centres undefined) | 23.5 µM | 66.7 µM | 42.7 µM | > 100 µM
COc1cccc2c1C(=O)c1c(O)c3c(c(O)c1C2=O)C[C@@](O)(C(=O)CO)C[C@@H]3O[C@H]1C[C@H](N)[C@H](O)[C@H](C)O1 [DOXORUBICIN] |  | 0.13 µM | 0.18 µM | 
CC[C@H](CO)Nc1nc(NCc2ccccc2)c2c(n1)N(C(C)C)CN2 [RESCOVITINE] |  |  |  | 0.5 µM
